Only a selection was taken, and hits are over-represented in it overall.
HSF1 inhib: HSF1 inhibitors in luciferase reporter cells, primary screen, cell-based, NIH3T3, luminescence; NIH3T3-HGL HSE-luciferase, MG132-induced, luminescence 8 h; hits give low values; activity change, negative = inhibition, % at 7.5 µM (by protocol); actives 0.77% (n = 300,000);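 active = more than half of replicate wells show activity change below -50%, luminescence cut by over half; inconclusive = some wells, but at most half, below -50%; inactive = no replicate well below -50%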;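 note: luciferase reports HSF-1 transcriptional activity via heat shock element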
HSF-1 act: HSF-1 activators, primary screen, NIH3T3-HGL cells, MG132 stress, luminescence, single point; actives 1.7% (n = 300,000); NIH3T3-HGL HSF-1 luciferase reporter, 8 h; 100% = twice DMSO control signal; activation, % at 9 µM;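 active = mean replicate activation of at least 50% with a set share of replicates each reaching 50%; inconclusive = only one of those two conditions met; inactive = mean below 50% and too few replicates reaching it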
Hsp70 activator: Hsp70 transcriptional activators, primary screen, cell-based, HeLa, Hsp70 promoter luciferase, luminescence, 10 µM | HeLa Hsp70 promoter luciferase reporter; scaled: vehicle 0, proteasome-inhibitor control 100% | activation, % at 10 µM | actives 0.04% (n = 200,000) | AID 1203, 2008;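 active = activation above the mean across all tested compounds plus 3 SD, cutoff set per campaign, cut at about 5.5% in these data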
L major viab: Leishmania major promastigote growth inhibition, primary screen | actives 9% (n = 200,000) | AID 1063, 2008 | inhibition, % at 10 µM | Leishmania major promastigotes, resazurin fluorescence viability; in the data active = inhibition above about 50%;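 note: promastigotes grown with compound for 44 hours at 28 °C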
T cruzi repl: inhibitors of intracellular T. cruzi growth, primary screen, luminescence, NIH3T3 host cells; actives 1.4% (n = 300,000); inhibition, % (no concentration beside the values); T. cruzi beta-gal in NIH3T3, 90 h;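 active = mean inhibition across valid replicates above about 55%, limit read from the data; inconclusive = mean below that limit but half or more replicates reach it; inactive = mean below it, under half of replicates reach it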;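 note: signal also drops with host cell toxicity which is not excluded here; higher percent means less beta-gal luminescence so fewer parasites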
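compound dosing = single 50 nL compound addition per well in DMSO | material = NIH/3T3 host cells with β-galactosidase reporter T. cruzi | input = 5,000 host fibroblasts per well | timing = ≥90 h infection period, 3 h prior cell attachment | read-out basis = percent inhibition of parasite-derived β-gal signal | detection = GalScreen β-gal luminescence, detergent lysis, 60 min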
Hits are given with their value; 0 = inactive; ? = inconclusive; - = not tested or not shown.

SMILES | HSF1 inhib | HSF-1 act | Hsp70 activator | L major viab | T cruzi repl
O=C1CC(N(CCc2ccccc2)C(=S)Nc2cc(Cl)ccc2Cl)C(=O)N1c1c(Cl)cccc1Cl (stereo not given) | 0 | 0 | 0 | 99 | 0
Cc1cccc2sc(NNC(=O)c3ccc(S(=O)(=O)N4CCc5ccccc5C4)cc3)nc12 | 0 | 0 | 0 | 99 | 60
Cc1ccc(SCc2ccc(C(=O)N3CCCC3)cc2)cc1 | 0 | 58.0 | 0 | 0 | 0
Cc1ccc(C2CCN(C(=S)Nc3cccc(C)c3)C2)cc1 (stereo not given) | 0 | 0 | 0 | 0 | 0
Oc1ccc(-c2cnc(-c3ccc(O)cc3)nc2)cc1 | 0 | 66.6 | - | - | 0
COc1ccc(S(=O)(=O)Cc2ccc(C(=O)N3CCN(Cc4ccccc4)CC3)o2)cc1 | 0 | 0 | 0 | 98.8 | 0
COc1ccc(OCCCn2cc(/C=C3/C(=N)N4C=C(C)SC4=NC3=O)c3ccccc32)cc1 | 0 | 0 | 0 | 86.7 | 0
O=C(NCc1cnn(-c2ccc(F)cc2)c1)C1CCC(=O)N(C2CC2)C1 (stereo not given) | 0 | 0 | - | - | 0
CCOC(=O)C(C)(C)NS(=O)(=O)c1ccc(Cl)c([N+](=O)[O-])c1 | 0 | 0 | 0 | 0 | 0
COc1ccc(NC(=O)c2ccc3c(=O)n(-c4ccc(OC)cc4OC)c(=S)[nH]c3c2)c(OC)c1 | 0 | 0 | 0 | 69 | 0
CN1CCN(c2nc(-c3ccc(Br)cc3)nnc2-c2ccccc2)CC1 | 0 | 0 | 0 | 0 | 65.1
COC(=O)c1cccc(NC(=O)CCc2cc(OC)c(OC)c(OC)c2)c1 | 0 | 0 | 0 | 59 | 0
COc1ccc(C(=O)Nc2ccc(OCc3ccccc3)cc2)cc1[N+](=O)[O-] | -61 | 0 | 0 | 0 | 0
Oc1ccccc1-c1nc2cnccn2c1Nc1ccc2c(c1)OCCO2 | 0 | 0 | 0 | 77 | 0
CC(C)(C)c1ccc(OCc2ccc(C(=O)N/N=C/c3ccc(O)c(O)c3)cc2)cc1 | 0 | 0 | 0 | 100.0 | 0
CCOC(=O)c1ccc(NC(=O)N2CCN(S(C)(=O)=O)CC2)cc1 | -53.0 | 0 | 0 | 0 | 0
Cc1cc(N2CCN(C)CC2)nc2ccc(NC(=O)c3ccccc3F)cc12 | 0 | 0 | 0 | 0 | 65
CCCCn1c(N)c(N(CCOC)C(=O)COC(=O)C(C)Oc2ccc(Cl)cc2)c(=O)[nH]c1=O (stereo not given) | 0 | 0 | - | - | 0
Cc1ccc(-c2c[n+](CC(=O)N3c4ccccc4Sc4ccccc43)c3n2CCC3)cc1 | 0 | 0 | 0 | 96 | 0
COC(=O)c1cc(NC(=O)Cn2c(=O)oc3ccccc32)cc(C(=O)OC)c1 | 0 | 0 | - | - | 0
C/C(=N\NC(=O)c1ccc([N+](=O)[O-])cc1Cl)c1ccccc1 | 0 | 0 | 0 | 0 | ?
CCCCN(C(=O)/C=C/c1ccco1)c1c(N)n(CCC)c(=O)[nH]c1=O | 0 | 76.4 | 0 | 0 | 0
Cc1c(/C=N/NC(=O)c2ccccc2O)c2ccccn2c1C(=O)c1ccc(F)cc1 | 0 | 0 | 0 | 59.0 | 0
Cn1ccsc1=NC(=O)c1ccc([N+](=O)[O-])o1 | 0 | 0 | - | - | 60.2
Cc1ccc(-c2nn(-c3ccccc3)cc2CO)cc1 | 0 | 0 | - | - | 0
SMILES | HSF1 inhib | HSF-1 act | Hsp70 activator | L major viab | T cruzi repl
O=C1Nc2ccccc2/C1=C/c1cnc(-c2ccccc2)[nH]1 | 0 | 64 | - | - | 0
O=C1CN(c2nc(-c3cccnc3)nc3scc(-c4ccccc4)c23)CCN1 | 0 | 0 | 0 | 0 | 63
CC(C)(C)OC(=O)N1CCC2(CC1)C(C#N)=C(N)OC1=C2C(=O)CCC1 | 0 | 0 | 0 | 0 | 0
CCC(C)(C)n1nnnc1C(c1ccc(C)cc1)N1CCN(Cc2cccnc2)CC1 (stereo not given) | 0 | 0 | 0 | 0 | 0
C#CCN(C(=O)CC1C(=O)NCCN1C/C=C/c1ccccc1)C1CCCCC1 (stereo not given) | 0 | 0 | 0 | 0 | 0
COc1ccc(/C(C)=N/NC(=O)c2cc(-c3cccnc3)nc3ccccc23)cc1 | 0 | 0 | 0 | 0 | 0
COc1ccc(C2=NS(=O)(=O)N(C)C(C(=O)NCc3ccccn3)=C2)cc1OC | 0 | 0 | - | - | 0
CC(C)(C)c1ccc(C(=O)CC(Sc2ccc(Cl)cc2)C(=O)O)cc1 (stereo not given) | 0 | 56 | 0 | 78 | 60
CCOC(=O)c1[nH]ncc1CN1CCN(Cc2ccccc2)C(CCO)C1 (stereo not given) | 0 | 0 | 0 | 0 | 0
Cc1cc(C)c(OCCNC(=O)c2ccccc2Sc2ccccc2C#N)c(C)c1 | 0 | 0 | 0 | 99.5 | 0
Cc1sc(NC(=O)c2ccco2)c(C(c2ccccc2)N2CCC(C)CC2)c1C (stereo not given) | 0 | 0 | 0 | 0 | 72
O=C(Nc1ccccc1)c1cc2ccccc2o1 | 0 | 0 | 0 | 0 | 0
Cc1ccc2c(c1)[nH]c1c(=O)n(Cc3ccco3)cnc12 | 0 | 0 | - | - | 0
CC1CC(C)CN(C(=O)C2CCC(CNS(=O)(=O)c3ccccc3)CC2)C1 (stereo not given) | 0 | 0 | - | - | 0
Cc1cc(C)n(-c2nc(Nc3ccccc3C(F)(F)F)nc(-n3nc(C)cc3C)n2)n1 | 0 | 0 | 0 | 100 | ?
COc1ccc(NC(=O)CN2CCC(C(N)=O)(N3CCCCC3)CC2)c(OC)c1 | 0 | 0 | 0 | 0 | 0
Cc1ccc(-c2cc(C(=O)Nc3cccnc3)c3ccccc3n2)o1 | 0 | 52 | 0 | 0 | 0
O=C(CN(c1ccccn1)S(=O)(=O)c1ccccc1)N/N=C/c1cccc([N+](=O)[O-])c1 | 0 | 0 | 0 | 0 | 0
COc1cccc(-n2c(SCC(=O)NCC3CCCO3)nc3c(c2=O)SCC3)c1 (stereo not given) | -72 | 0 | - | - | 0
CCN(CC#CCC(O)(c1ccccc1)C1CCCC1)C(C)C (stereo not given) | 0 | 0 | 0 | 68 | 0
Cc1ccc(NC(=S)NCC2CCN(C(C)c3ccccc3)C2)cc1 (stereo not given) | 0 | 0 | 0 | 78 | 0
COc1cc(/C=N\NC(=O)c2ccc(C)nc2)ccc1OC(=O)c1cccc(F)c1 | 0 | 0 | - | - | 0
Cc1cc(=O)oc2c(C)c(OC(C)C(=O)Nc3ccc(N4CCC(C)CC4)cc3)ccc12 (stereo not given) | 0 | 0 | - | - | 0
CC(=O)O[C@]1(C(C)=O)CC[C@H]2[C@@H]3C=C(Cl)C4=CC(=O)[C@@H]5C[C@@H]5[C@]4(C)[C@H]3CC[C@@]21C | 0 | 0 | - | - | 0
CCOc1cc(CNc2ccccc2)cc(Br)c1OCC(=O)NC(C)(C)C | 0 | 0 | 0 | 0 | 0
SMILES | HSF1 inhib | HSF-1 act | Hsp70 activator | L major viab | T cruzi repl
COc1cc(/C=N/NC(=O)CSc2ccccn2)ccc1OC(C)C | 0 | 0 | - | - | 0
COc1cccc(C2CC(c3ccccc3)=NN2S(=O)(=O)c2ccc(C)cc2)c1OC (stereo not given) | 0 | 0 | 0 | 61.1 | 0
Cc1oc(C(=O)O)cc1COc1ccc2c3c(c(=O)oc2c1C)CCC3 | -59.8 | 0 | 0 | 0 | 0
Cc1cccc(N2CCN(C(=O)c3cc(S(=O)(=O)N(C)C)ccc3N3CCCC3)CC2)c1C | 0 | 0 | 0 | 54 | 0
CC(C)c1nnc(NC(=O)CCC(=O)N2CCC(Cc3ccccc3)CC2)s1 | 0 | 0 | - | - | 0
COC(=O)/C=C/C(=O)Nc1cccc(C(F)(F)F)c1 | 0 | 93 | 0 | 0 | 0
COc1ccc(NC(=O)CSc2nnc(Cn3cnc4ccccc43)o2)cc1 | 0 | 0 | 0 | 0 | 0
Nc1cc(=O)[nH]c2nnc(SCC(=O)Nc3cccc4ccccc34)n12 | 0 | 0 | - | - | 0
O=C(Nc1cccc(-c2cnc3ccccc3n2)c1)c1cccc(NC(=O)c2ccco2)c1 | 0 | 0 | 0 | 69 | 0
